Data set [1] addresses Serine/threonine-protein kinase WNK2 (Homo sapiens) (UniProt Q9Y3S1). Put plainly: Inhibition of recombinant human WNK2 (166 to 489 residues) at 1 uM using MBP as substrate measured after 40 mins in presence of [gamma33P]ATP by scintillation counting method relative to control.
Data set [2] deals with NCI-H1299. Kind of data set: Antitumour activity against human H1299 cells xenografted in Balb/c mouse assessed as effect on CDK9 level at 20 to 80 mg/kg, po administered for 3 weeks by […] based light microscopic analysis. In kind it is functional, organism-based. Put shortly: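 Tumours came from the H1299 oral-dosing xenograft run for 3 weeks. Formalin-fixed, paraffin-embedded 5-µm sections were deparaffinized and rehydrated. Primary antibodies (CDK9, cyclin T1, p-Rb Ser780, RNAPII CTD Ser5, Oct4) used at 1:100 overnight at 4 °C. Biotinylated secondary for 1 h at room temperature, then ABC-peroxidase/DAB, hematoxylin counterstain and light microscopy.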
For orientation: Xenograft models place foreign cells or tissue in a host animal.

The target in data set [3] is Insulin-like growth factor 1 receptor (Homo sapiens) (UniProt P08069). Kind of data set: Inhibition of recombinant human activated IGF1R (959 to end residues) at 1 uM using KKKSPGEYVNIEFG as substrate measured after 40 mins in presence of [gamma33P]ATP by scintillation counting method relative to control.
Data set [4] has as its system NCI-H1299. Put plainly: Induction of apoptosis in human H1299 cells assessed as increase in cleaved caspase 3 expression at 0.25 to 1 uM after 24 hrs by Western blot analysis. In kind it is functional, cell-based. Put shortly:
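A549 or H1299 cells exposed to the indicated concentrations for 24 h. Protein extracts then immunoblotted for apoptosis-pathway proteins (Bcl2, Bim, cleaved caspase 3).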

In the next data set the test system is A549. Put plainly: Induction of apoptosis in human A549 cells assessed as necrotic cells at 0.25 uM after 48 hrs by AnnexinV-FITC/PI staining-based flow cytometric analysis (reference value: 0.664%). In kind it is functional. In general terms: Flow cytometry measures light scatter and fluorescence of single cells or particles in a stream.
The target of data set [5] is NUAK family SNF1-like kinase 2 (Homo sapiens) (UniProt Q9H093). Put plainly: Inhibition of recombinant full-length human NUAK2 at 1 uM using KKKVSRSGLYRSPSMPENLNRPR as substrate measured after 40 mins in presence of [gamma33P]ATP by scintillation counting method relative to control.
The target of data set [6] is Cyclin-dependent kinase-like 1 (Homo sapiens) (UniProt Q00532). Kind of data set: Inhibition of recombinant human CDKL1 (1 to 303 residues) at 1 uM using RRRFRPASPLRGP as substrate measured after 120 mins in presence of [gamma33P]ATP by scintillation counting method relative to control.
The test system of data set [7] is NCI-H1299. Put plainly: Induction of apoptosis in human H1299 cells assessed as late apoptotic cells at 0.25 uM after 48 hrs by AnnexinV-FITC/PI staining-based flow cytometric analysis (reference value: 1.77%). The class given is functional.
A short description of data set [8]: Toxicity in Balb/c mouse xenografted with human H1299 cells assessed as effect on body weight at 20 to 80 mg/kg, po administered for 21 days and measured daily […]. In kind it is organism-based. To be noted: in vivo, 504 h.
The target of data set [9] is Proto-oncogene tyrosine-protein kinase receptor Ret (Homo sapiens) (UniProt P07949). Put plainly: Inhibition of human Ret (658 to end residues) at 1 uM using KKKSPGEYVNIEFG as substrate measured after 40 mins in presence of [gamma33P]ATP by scintillation counting method relative to control. Put shortly:
(§1)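 Percent inhibition of kinase activity at a single compound concentration, measured by the outsourced Eurofins KinaseProfiler panel. Values are the mean of two independent experiments.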

Data set [10] has as its target Serine/threonine-protein kinase PAK 4 (Homo sapiens) (UniProt O96013). Put plainly: Inhibition of recombinant human PAK4 (295 to end residues) at 1 uM using myelin basic protein as substrate measured after 40 mins in presence of [gamma33P]ATP by scintillation counting method relative to control.
The nature of data set [11]: Intrinsic clearance in CD-1 mouse liver microsomes at 2 uM in presence of NADPH measured up to 1 hr by HPLC analysis. The class given is ADME, Microsome. (In general: Liver microsomes are a subcellular fraction often used to study metabolism.)
The target of data set [12] is Mitogen-activated protein kinase kinase kinase kinase 4 (Homo sapiens) (UniProt O95819). Kind of data set: Inhibition of recombinant human MAP4K4 (1 to 328 residues) at 1 uM using RLGRDKYKTLRQIRQ as substrate measured after 40 mins in presence of [gamma33P]ATP by scintillation counting method relative to control.
Sequence of Mitogen-activated protein kinase kinase kinase kinase 4 (Homo sapiens) (O95819 2-1239 limits assumed): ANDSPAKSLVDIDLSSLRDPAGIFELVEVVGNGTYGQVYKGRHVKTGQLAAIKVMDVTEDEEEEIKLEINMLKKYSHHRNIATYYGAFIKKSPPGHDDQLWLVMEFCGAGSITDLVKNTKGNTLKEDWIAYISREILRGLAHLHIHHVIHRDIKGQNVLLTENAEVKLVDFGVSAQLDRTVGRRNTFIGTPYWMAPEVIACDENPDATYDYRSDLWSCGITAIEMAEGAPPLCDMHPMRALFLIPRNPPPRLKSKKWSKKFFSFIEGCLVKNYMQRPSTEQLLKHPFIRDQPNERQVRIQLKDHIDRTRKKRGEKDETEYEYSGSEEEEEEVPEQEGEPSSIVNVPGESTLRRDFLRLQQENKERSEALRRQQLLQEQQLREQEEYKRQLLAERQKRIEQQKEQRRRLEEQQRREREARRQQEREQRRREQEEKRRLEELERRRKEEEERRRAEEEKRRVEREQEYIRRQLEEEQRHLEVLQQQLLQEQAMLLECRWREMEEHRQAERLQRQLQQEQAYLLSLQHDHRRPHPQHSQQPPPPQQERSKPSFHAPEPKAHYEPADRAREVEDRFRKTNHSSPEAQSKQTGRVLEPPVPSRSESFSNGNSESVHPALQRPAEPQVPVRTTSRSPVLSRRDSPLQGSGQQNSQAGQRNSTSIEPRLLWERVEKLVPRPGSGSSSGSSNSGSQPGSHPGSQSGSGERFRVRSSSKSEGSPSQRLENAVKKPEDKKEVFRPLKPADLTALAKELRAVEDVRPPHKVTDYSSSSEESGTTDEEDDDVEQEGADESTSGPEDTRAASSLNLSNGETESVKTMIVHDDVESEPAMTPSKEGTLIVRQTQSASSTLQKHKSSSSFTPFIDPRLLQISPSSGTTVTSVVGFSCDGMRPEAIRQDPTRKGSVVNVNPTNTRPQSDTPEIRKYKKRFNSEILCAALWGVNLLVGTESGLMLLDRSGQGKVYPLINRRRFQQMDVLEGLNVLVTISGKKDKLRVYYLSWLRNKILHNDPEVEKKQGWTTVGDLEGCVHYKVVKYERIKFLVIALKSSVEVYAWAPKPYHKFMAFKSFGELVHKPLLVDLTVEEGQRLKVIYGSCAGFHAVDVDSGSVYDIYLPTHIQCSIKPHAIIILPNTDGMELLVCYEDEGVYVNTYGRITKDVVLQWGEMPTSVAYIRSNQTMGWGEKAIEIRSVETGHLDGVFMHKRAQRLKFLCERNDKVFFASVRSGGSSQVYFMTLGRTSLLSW
Data set [13] deals with Non-receptor tyrosine-protein kinase TYK2 (Homo sapiens) (UniProt P29597). Put plainly: Inhibition of human TYK2 (875 to end residues) at 1 uM using GGMEDIYFEFMGGKKK as substrate measured after 40 mins in presence of [gamma33P]ATP by scintillation counting method relative to control. Put shortly:
as §1

The target of data set [14] is Dual specificity protein kinase CLK3 (Homo sapiens) (UniProt P49761). Put plainly: Inhibition of full length recombinant human CLK3 at 1 uM using ERMRPRKRQGSVRRRV as substrate measured after 40 mins in presence of [gamma33P]ATP by scintillation counting method relative to control.
The target in data set [15] is Protein kinase C epsilon type (Homo sapiens) (UniProt Q02156). Put plainly: Inhibition of recombinant human PKCepsilon (2 to end residues) at 1 uM using ERMRPRKRQGSVRRRV as substrate measured after 40 mins in presence of [gamma33P]ATP by scintillation counting method relative to control.
Sequence of Protein kinase C epsilon type (Homo sapiens) (Q02156 whole entry): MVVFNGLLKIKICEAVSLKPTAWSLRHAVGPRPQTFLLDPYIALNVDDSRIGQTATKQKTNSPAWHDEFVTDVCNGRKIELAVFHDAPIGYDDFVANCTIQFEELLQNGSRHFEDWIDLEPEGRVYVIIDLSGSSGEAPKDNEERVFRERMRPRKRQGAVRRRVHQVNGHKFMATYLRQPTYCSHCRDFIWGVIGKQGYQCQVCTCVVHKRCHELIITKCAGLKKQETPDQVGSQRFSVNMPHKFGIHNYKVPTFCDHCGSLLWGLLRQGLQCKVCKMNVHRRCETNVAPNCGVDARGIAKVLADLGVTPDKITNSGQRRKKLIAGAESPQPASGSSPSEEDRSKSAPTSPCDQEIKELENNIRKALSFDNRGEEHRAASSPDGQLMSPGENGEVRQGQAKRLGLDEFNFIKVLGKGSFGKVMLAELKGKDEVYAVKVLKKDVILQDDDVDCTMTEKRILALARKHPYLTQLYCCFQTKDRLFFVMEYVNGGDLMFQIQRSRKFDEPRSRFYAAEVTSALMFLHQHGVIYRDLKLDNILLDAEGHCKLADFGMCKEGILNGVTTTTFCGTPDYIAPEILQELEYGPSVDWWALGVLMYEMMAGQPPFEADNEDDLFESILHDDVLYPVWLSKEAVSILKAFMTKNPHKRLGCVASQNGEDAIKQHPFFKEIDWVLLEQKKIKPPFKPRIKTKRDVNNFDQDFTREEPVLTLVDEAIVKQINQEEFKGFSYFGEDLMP
The species named for the next data set is Homo sapiens. Kind of data set: Inhibition of recombinant full-length human PI3K p120gamma R459Q mutant at 1 uM using phosphatidylinositol-4, 5-bisphosphate as substrate measured after 40 mins by fluorescence assay relative to control.
Data set [16] deals with Homeodomain-interacting protein kinase 1 (Homo sapiens) (UniProt Q86Z02). Put plainly: Inhibition of recombinant human activated HIPK1 (158 to 555 residues) at 1 uM using myelin basic protein as substrate measured after 40 mins in presence of [gamma33P]ATP by scintillation counting method relative to control.
Sequence of Homeodomain-interacting protein kinase 1 (Homo sapiens) (Q86Z02 whole entry, looked up, the tested form may be a part): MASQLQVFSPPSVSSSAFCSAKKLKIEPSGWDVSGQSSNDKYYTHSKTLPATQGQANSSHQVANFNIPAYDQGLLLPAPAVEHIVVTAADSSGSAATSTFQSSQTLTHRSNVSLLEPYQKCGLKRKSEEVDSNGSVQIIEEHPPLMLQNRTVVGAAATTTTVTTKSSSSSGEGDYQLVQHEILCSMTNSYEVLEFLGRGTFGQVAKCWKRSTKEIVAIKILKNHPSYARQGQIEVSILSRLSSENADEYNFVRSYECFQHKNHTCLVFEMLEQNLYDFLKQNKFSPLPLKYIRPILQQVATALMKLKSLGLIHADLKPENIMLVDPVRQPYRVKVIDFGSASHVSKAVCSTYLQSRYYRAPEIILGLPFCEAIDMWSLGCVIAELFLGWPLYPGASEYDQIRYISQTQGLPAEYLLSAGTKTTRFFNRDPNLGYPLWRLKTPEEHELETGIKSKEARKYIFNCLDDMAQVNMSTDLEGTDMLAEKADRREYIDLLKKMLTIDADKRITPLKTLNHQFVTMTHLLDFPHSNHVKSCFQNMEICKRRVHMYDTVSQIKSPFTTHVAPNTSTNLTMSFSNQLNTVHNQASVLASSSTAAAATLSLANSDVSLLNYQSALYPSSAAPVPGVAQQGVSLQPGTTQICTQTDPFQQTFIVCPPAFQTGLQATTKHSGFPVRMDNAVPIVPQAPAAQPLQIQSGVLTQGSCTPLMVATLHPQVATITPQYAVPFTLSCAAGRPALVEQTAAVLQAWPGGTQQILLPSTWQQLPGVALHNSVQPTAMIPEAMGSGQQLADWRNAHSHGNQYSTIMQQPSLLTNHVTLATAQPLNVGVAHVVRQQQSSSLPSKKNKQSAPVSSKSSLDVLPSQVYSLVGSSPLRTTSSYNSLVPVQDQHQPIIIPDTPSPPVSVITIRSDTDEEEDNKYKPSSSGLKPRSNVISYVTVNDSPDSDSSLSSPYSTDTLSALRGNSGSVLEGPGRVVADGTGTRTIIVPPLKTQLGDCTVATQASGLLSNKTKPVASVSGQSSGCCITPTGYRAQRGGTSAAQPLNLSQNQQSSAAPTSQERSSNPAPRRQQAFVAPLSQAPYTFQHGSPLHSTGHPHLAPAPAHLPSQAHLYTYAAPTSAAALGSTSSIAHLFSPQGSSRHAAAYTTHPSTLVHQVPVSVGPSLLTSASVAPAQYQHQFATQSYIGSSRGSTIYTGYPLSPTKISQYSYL
Data set [17] concerns the target Myosin light chain kinase 2, skeletal/cardiac muscle (Homo sapiens) (UniProt Q9H1R3). Put plainly: Inhibition of recombinant full length human MYLK2 at 1 uM using KKLNRTLSFAEPG as substrate measured after 40 mins in presence of [gamma33P]ATP by scintillation counting method relative to control. Put shortly: (§2)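 Single-point inhibition at 1 µM was measured in the Eurofins KinaseProfiler panel. Values are the mean of two independent experiments.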

Data set [18] deals with Cyclin-dependent kinase 9 (Homo sapiens) (UniProt P50750). As to conditions: A549, 0.25 to 1 uM.
Sequence of Cyclin-dependent kinase 9 (Homo sapiens) (P50750 whole entry, the tested form may be a part, canonical isoform): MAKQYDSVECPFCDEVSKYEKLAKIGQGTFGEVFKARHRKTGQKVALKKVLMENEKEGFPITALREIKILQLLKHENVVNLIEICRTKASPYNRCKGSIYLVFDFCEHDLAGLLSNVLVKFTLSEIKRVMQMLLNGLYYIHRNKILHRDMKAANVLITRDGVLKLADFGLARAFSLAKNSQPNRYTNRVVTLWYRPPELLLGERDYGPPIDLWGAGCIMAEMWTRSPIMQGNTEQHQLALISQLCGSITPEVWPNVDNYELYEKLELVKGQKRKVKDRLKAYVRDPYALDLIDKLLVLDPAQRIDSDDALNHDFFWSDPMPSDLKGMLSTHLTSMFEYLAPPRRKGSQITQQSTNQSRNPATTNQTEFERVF
The subject of data set [19] is Casein kinase I isoform gamma-3 (Homo sapiens), Q9Y6M4 [UNDEFINED MUTATION]. Put plainly: Inhibition of recombinant human CK1gamma3 K91E/R174G/E302D mutant (1 to 330 residues) at 1 uM using KRRRALS(p)VASLPGL as substrate measured after 40 mins in presence of [gamma33P]ATP by scintillation counting method relative to control. Put shortly: as §2
The target of data set [20] is Protein kinase C beta type (Homo sapiens) (UniProt P05771). Kind of data set: Inhibition of recombinant human PKCbeta2 (2 to end residues) at 1 uM using histone H1 as substrate measured after 40 mins in presence of [gamma33P]ATP by scintillation counting method relative to control.
Sequence of Protein kinase C beta type (Homo sapiens) (P05771 2-671 limits assumed): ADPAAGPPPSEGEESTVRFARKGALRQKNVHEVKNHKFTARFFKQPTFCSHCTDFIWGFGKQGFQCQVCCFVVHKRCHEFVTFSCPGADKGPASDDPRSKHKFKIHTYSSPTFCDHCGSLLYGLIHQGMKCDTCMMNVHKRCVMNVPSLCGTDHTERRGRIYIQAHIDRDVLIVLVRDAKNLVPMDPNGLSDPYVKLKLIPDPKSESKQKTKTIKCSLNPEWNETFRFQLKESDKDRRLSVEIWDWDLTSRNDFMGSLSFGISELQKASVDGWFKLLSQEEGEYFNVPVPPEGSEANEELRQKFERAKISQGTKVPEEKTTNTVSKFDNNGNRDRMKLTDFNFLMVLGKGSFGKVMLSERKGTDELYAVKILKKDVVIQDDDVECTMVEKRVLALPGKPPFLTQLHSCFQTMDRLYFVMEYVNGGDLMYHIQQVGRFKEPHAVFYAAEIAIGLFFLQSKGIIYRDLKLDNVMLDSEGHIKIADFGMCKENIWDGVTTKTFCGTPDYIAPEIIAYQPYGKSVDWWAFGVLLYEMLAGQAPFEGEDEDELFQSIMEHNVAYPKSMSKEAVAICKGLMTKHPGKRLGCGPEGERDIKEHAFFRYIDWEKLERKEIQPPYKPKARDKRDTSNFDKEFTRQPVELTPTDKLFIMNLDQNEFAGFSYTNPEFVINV

The source made the active and inactive calls. The rule behind the calls is not given here.

Sequence of Myosin light chain kinase 2, skeletal/cardiac muscle (Homo sapiens) (Q9H1R3 whole entry): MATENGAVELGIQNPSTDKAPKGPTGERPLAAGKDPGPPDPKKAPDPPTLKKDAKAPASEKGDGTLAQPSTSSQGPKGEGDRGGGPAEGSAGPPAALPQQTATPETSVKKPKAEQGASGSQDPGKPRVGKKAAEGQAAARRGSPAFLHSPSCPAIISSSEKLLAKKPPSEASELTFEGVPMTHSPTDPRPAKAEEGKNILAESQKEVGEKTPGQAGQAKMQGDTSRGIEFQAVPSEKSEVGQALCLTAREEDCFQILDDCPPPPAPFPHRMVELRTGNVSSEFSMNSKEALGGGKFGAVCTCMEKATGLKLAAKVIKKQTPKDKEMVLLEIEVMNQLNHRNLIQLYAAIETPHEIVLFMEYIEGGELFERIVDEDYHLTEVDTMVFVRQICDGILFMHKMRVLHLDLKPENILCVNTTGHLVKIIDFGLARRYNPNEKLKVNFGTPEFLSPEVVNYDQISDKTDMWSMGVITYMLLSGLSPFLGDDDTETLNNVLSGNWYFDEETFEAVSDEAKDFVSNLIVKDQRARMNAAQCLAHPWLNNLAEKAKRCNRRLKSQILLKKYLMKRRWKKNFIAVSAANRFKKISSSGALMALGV

The term inhibition denotes the relative decrease from the control value, in per cent. `CN(C)C(=O)c1cc2cnc(Nc3ccc(NC(=O)CCCCCCCN=C=S)cc3)nc2n1C1CCCC1`: the inhibition in data set [1] worked out at 4%; in [3] it was 0%; in data set [5] it was 66%; in data set [6] it was 17%; in [9] it was 55%; in data set [10], 10%. The inhibition in data set [12] was 16%; in [13] it was 4%; in data set [14] it was 37%; in data set [15], -3%; in the data set filed under Homo sapiens, 14%; in data set [16], 9%. Moreover, the inhibition in data set [17] is 12%; in [19], 11%; in data set [20], 72%. Further, the outcome with NCI-H1299 [2] was inactive. Moreover, the result in the data set on NCI-H1299 [4] was Active. Further, the Activity is on record as 5.83% in the data set on A549, 2.24% in the data set with NCI-H1299 [7] and “Non-Toxic” in [8]. Further, the CLH in data set [11] is 100 µL/min/mg. The inhibition result in [18] is “Active”.

For the origin of these results see ChEMBL document CHEMBL4376814, “Novel cyclin-dependent kinase 9 (CDK9) inhibitor with suppression of cancer stemness activity against non-small-cell lung cancer” (Eur J Med Chem, 2019).
